Results gathered from unrelated publications.
Each line is one published result; the experiments were not run side by side.
Cell line: MCF7
Read-out: cell growth or viability

| Structure (SMILES) | technique | time | IC50 |
| --- | --- | --- | --- |
| FC(F)(F)c1cccc(Nc2ncnc3ccc(-c4ccc(CN5CCOCC5)cc4)cc23)c1 | MTT | 24 h | 4.05 µM |
| CC/C(=C(\c1ccc(O)cc1)c1ccc(OCCN(C)C)cc1)c1ccccc1 |  | 5 days | 4.22 µM |
| O=C(/C=C/c1ccc(O)c(O)c1)O[C@@H]1C[C@](O)(C(=O)O)C[C@@H](O)[C@H]1O | WST-1 | 48 h | 9.5 µM |
| O=C(N/N=C/c1cccn1CCN1CCOCC1)Nc1cc2c(Nc3ccc(F)c(Cl)c3)ncnc2cc1O[C@H]1CCOC1 | MTT | 72 h | 2.13 µM |
| CCOc1ccc(-c2nc3ccccc3[nH]2)cc1 | MTT | 48 h | > 100 µM |
| CSc1nc(/N=C/c2cc(Br)ccc2O)n(-c2ccc(C(=O)O)cc2)n1 | MTT |  | 31.3 µM |
| O=[N+]([O-])c1ccc(S(=O)(=O)NN=Cc2cn(CCN3CCOCC3)c3ccccc23)cc1 | MTT | 48 h | 82 µM |
| COc1ccc(C(=O)O[C@@H]2CN3Cc4c(cc5c(c4OC)OCO5)[C@@]24C=C[C@H](OC)C[C@@H]34)cc1OC | WST-1 |  | 4.9 µM |
| Cc1ccc2nc(-c3ccco3)n(Cc3ccccc3)c2c1 | MTT |  | 41.5 µM |
| O=C(NC(=S)NCc1ccccc1)c1ccc2ccccc2c1 |  | 48 h | 4.99 µM |
| Cc1ccc2nc(-c3ccc(Cl)cc3)n(Cc3ccccc3Cl)c2c1 | MTT |  | 59.8 µM |
| CC(=O)CC(=O)[c-]1cccc1.[Fe+2].c1cc[cH-]c1 | MTT | 96 h | 54 µM |
| Cc1ccc2nc(-c3ccc(F)cc3)[nH]c2c1 | MTT | 48 h | 38.6 µM |
| COc1cccc2c1C(=O)c1c(O)c3c(c(O)c1C2=O)C[C@@](O)(C(=O)CO)C[C@@H]3O[C@H]1C[C@H](N)[C@H](O)[C@H](C)O1 | MTT | 72 h | 0.74 µM |
| CCN(CC)C/C=N/NC(=O)Nc1cc2c(Nc3ccc(F)c(Cl)c3)ncnc2cc1OC | MTT | 72 h | 3.28 µM |
| O=C(NC(=S)N1CCCCC1)c1ccc2ccccc2c1 |  | 48 h | 7.32 µM |
| C=CCn1c(-c2ccc(Cl)cc2)nc2ccc(C)cc21 | MTT |  | 22.2 µM |
| Nc1ccc(-c2csc(Nc3ccc4c(O)ncnc4c3)n2)cc1 | MTT |  | 8.29 µM |
| CCOc1cc(-c2nc3ccccc3[nH]2)ccc1O | MTT | 48 h | 59.2 µM |
| Cc1nc(Nc2ncc(C(=O)Nc3c(C)cccc3Cl)s2)cc(N2CCN(CCO)CC2)n1 | MTT | 48 h | 7.99 µM |
| O=C(N/N=C/c1cccn1CCN1CCCCC1)Nc1cc2c(Nc3ccc(F)c(Cl)c3)ncnc2cc1O[C@H]1CCOC1 | MTT | 72 h | 2.41 µM |
| COc1cc(Nc2nccc(-c3cnn4nc(OC)ccc34)n2)cc(C(F)(F)F)c1 | ATP luminescence |  | 0.95 µM |
| COc1cccc(C(c2c(N)nc(SCC(N)=O)[nH]c2=O)c2c(N)nc(SCC(N)=O)[nH]c2=O)c1 | MTT | 72 h | > 100 µM |
| O=C(N/N=C/c1cccn1CCCN1CCCCC1)Nc1cc2c(Nc3ccc(F)c(Cl)c3)ncnc2cc1O[C@H]1CCOC1 | MTT | 72 h | 1.32 µM |
| Oc1c(Br)cc(Br)c2cccnc12 | MTT | 48 h | > 100 µM |
